# Source: ChEMBL document CHEMBL1143869, “Amide bond direction modulates G-quadruplex recognition and telomerase inhibition by 2,6 and 2,7 bis-substituted anthracenedione derivatives” (Bioorg Med Chem, 2008)
# Columns and labels:
# Homo sapiens [1] = species: Homo sapiens; experiment: Binding affinity to human telomeric G-quadraflex assessed as thermal stability at 10 uM by FRET assay
# Outline: (§1)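 Human telomeric (GGGTTA)4 oligonucleotide labelled with fluorescein at the 5'-end and MethylRed quencher at the 3'-end, folded into an intramolecular G-quadruplex in 50 mM potassium phosphate buffer, pH 7.4. Fluorescence melting was run on a Roche Light Cycler (excitation 488 nm, emission 520 nm) without and with ligand. Stabilisation was taken as the increase in melting temperature.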
# Homo sapiens [2] = species: Homo sapiens; experiment: Binding affinity to human telomeric G-quadraflex assessed as thermal stability at 1 uM by FRET assay; outline: as §1
# [3] = Inhibition of human telomerase in JR8 cells by TRAP assay; type: cell-based
# Outline: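 Modified TRAP assay. Telomerase source was supernatant of JR8 cell lysate (13000 rpm, 30 min, 4 °C). The 50 µl reaction held 50 µM dNTPs, 0.2 µg labelled TS, 0.1 µg ACX return primer, 500 ng protein extract, 2 U Taq and a TSNT internal control with NT primer, with or without drug at increasing concentrations. Telomerase was inactivated at 85 °C for 5 min. PCR ran 25 cycles (94/65/72 °C, 30 s each). Products were resolved on a 2% agarose gel and stained with ethidium bromide.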
Structure (SMILES),ΔTm (Homo sapiens [1]),ΔTm (Homo sapiens [2]),EC50 [3]
O=C(CCN1CCCC1)Nc1ccc2c(c1)C(=O)c1ccc(NC(=O)CCN3CCCC3)cc1C2=O,19.2 °C,5.9 °C,2.5 µM
O=C(NCCN1CCCC1)c1ccc2c(c1)C(=O)c1ccc(C(=O)NCCN3CCCC3)cc1C2=O,10.8 °C,1.8 °C,10.4 µM
NCCC(=O)Nc1ccc2c(c1)C(=O)c1cc(NC(=O)CCN)ccc1C2=O,27.3 °C,11.3 °C,1.2 µM

# Further compounds by falling EC50 [3], results first:
ΔTm (Homo sapiens [1]),ΔTm (Homo sapiens [2]),EC50 [3],Structure (SMILES)
12.9 °C,3.3 °C,14.5 µM,NCCNC(=O)c1ccc2c(c1)C(=O)c1cc(C(=O)NCCN)ccc1C2=O
10 °C,2 °C,5.2 µM,NCCNC(=O)c1ccc2c(c1)C(=O)c1ccc(C(=O)NCCN)cc1C2=O
18.1 °C,9.1 °C,1.2 µM,NCCC(=O)Nc1ccc2c(c1)C(=O)c1ccc(NC(=O)CCN)cc1C2=O
